The values that follow come from paper PMC2156157 (The Journal of Cell Biology, 1999).

One experiment concerns c-Yes. Type of experiment: cell-based, human. Conditions: 16HBE14o− on transwell filters, mouse anti–c-Yes (1:100), XZ confocal. In a few lines: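 16HBE14o− clones stably expressing GFP-YAP65 chimeras were selected with G418 and screened by fluorescence and anti-GFP blot. Cells were grown to confluence on transwell filters and fixed in 4% paraformaldehyde. After blocking (milk/BSA/0.1% Triton X-100, 3 h), they were stained with mouse anti-c-Yes (1:100) and fluorescent secondary antiserum, then scanned in XZ by confocal microscopy. At least two independent clones per line were analysed.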

The test system of the next experiment is GST-PDZ2 (PDZ2 of EBP50). Description: GST-PDZ2 affinity resin binding of radiolabeled protein. More on the design: species or system human. In a few lines:
(§1)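 GST or GST-EBP50, PDZ1 or PDZ2 fusion (10 µg) was immobilised on glutathione agarose. Binding ran in binding buffer + 0.1% Triton X-100 for 3 h at 4°C. Resin washed three times in TEE/1 M NaCl/1% Triton, then three times in binding buffer/1% Triton. Eluate acetone-precipitated; SDS-PAGE and phosphorimaging; ≥3 repeats.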

Experiment [1] deals with SH3 domain of c-Src and c-Yes. Particulars: biochemical assays; ref Sudol 1994; cited from earlier work.
For experiment [2], the system named is GST. Description: GST control pull-down from 16HBE14o− lysate, Western blot. The format is binding. Particulars: 10 μg GST. An outline of the steps:
(§2)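 Human bronchial epithelial 16HBE14o− cells lysed in RIPA with 250 µM orthovanadate and protease inhibitors, then cleared at 40,000 g. GST or GST fusion protein (10 µg) on glutathione agarose was incubated with lysate (100 µg or ~200 µg) in binding buffer + 0.1% Triton X-100 for 3 h at 4°C. Washes: TEE/1 M NaCl/1% Triton, then binding buffer. Bound protein detected by 10% SDS-PAGE and immunoblot; ≥3 repeats.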

In experiment [3] the test system is apical membrane of airway epithelial cells. The format is cell-based, human. Conditions: 16HBE14o− cells on transwell filters 7–10 d after confluence, confocal. An outline of the steps:
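Samples were 16HBE14o− filters (7–10 d post-confluence) or primary nasal cultures (air-liquid interface, 40–50 d). Fixation was 4% paraformaldehyde, 5–20 min, room temperature. Blocking used milk/BSA/Triton (16HBE14o−) or 10–20% goat serum (primary). Primary antisera ran 4–12 h: ezrin 1:300, ZO-1 1:200, EBP50 1:500 or 1:200, YAP65 1:300 or 1:200. Primary cultures also got 70 nM FITC-phalloidin. Texas red/FITC secondaries, XZ confocal imaging.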

The test system of experiment [4] is GST-EBP50. Description: GST-EBP50 affinity resin binding of radiolabeled proteins. More on the design: species or system human. Particulars: in vitro, conclusion from competition and resin binding. An outline of the steps:
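GST-EBP50 (10 µg) on glutathione agarose was preincubated for 2 h with or without biotinylated C-terminal peptides. Peptides were given at 400 nM, or at increasing concentrations of YAP65 wild-type peptide. Incubation lasted 3 h at 4°C, followed by high-salt (1 M NaCl) and detergent washes. Bound and unbound fractions read by SDS-PAGE and phosphorimaging.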

The subject of a further experiment is GST-PDZ1 (PDZ1 of EBP50). Description: GST-PDZ1 affinity resin binding of radiolabeled protein. More on the design: species or system human. Particulars: 10 μg; radiolabeled full-length YAP65; 1 M NaCl washes. An outline of the steps: as §1
In experiment [5] the test system is GST-EBP50. Description: GST-EBP50 pull-down from 16HBE14o− lysate, Western blot. The format is binding, human. Particulars: 10 μg GST-EBP50, 16HBE14o− lysate. In a few lines: as §2
For orientation: Immunoblotting shows a protein as a band on a membrane.

Experiment [6] concerns GST. Description: GST control resin binding of radiolabeled protein. Conditions: 10 μg; radiolabeled full-length YAP65; 1 M NaCl washes. An outline of the steps:
as §1

Experiment [7] relates to GST-EBP50. Description: blot overlay, GST-EBP50. The format is binding, human. Particulars: blot overlay assays (not shown).
The test system of another experiment is GST-PDZ2. Description: GST-PDZ2 pull-down from 16HBE14o− lysate, Western blot. Type of experiment: binding, human. Particulars: 10 μg GST-PDZ2, ∼200 μg 16HBE14o− lysate. An outline of the steps:
(§3)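 GST fusion protein (10 μg) immobilized on glutathione agarose and incubated 3 h at 4°C with ~200 μg 16HBE14o− lysate. Lysate made in RIPA with 250 μM orthovanadate and protease inhibitors, cleared at 40,000 g, and diluted in binding buffer + 0.1% Triton X-100. Beads washed in TEE/1 M NaCl/1% Triton, then in binding buffer/1% Triton. Eluates run on SDS-PAGE and Western blotted; each assay run at least three times.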

A further experiment relates to GST-PDZ1. Description: GST-PDZ1 pull-down from 16HBE14o− lysate, Western blot. The format is binding, human. Conditions: 10 μg GST-PDZ1, ∼200 μg 16HBE14o− lysate. In a few lines:
as §3

Ends that are not written are not given here. * marks the point of attachment. Biotin = O=C1N[C@H]2[C@H](CS[C@H]2CCCCC(=O)*)N1

Take “GFP-YAP65/−4: GFP fused with YAP65 lacking the last four amino acids”: the “c-Yes distribution in cells stably overexpressing the chimera” value with c-Yes is “a significant amount of c-Yes was redistributed to the lateral cell borders”.
On to “YAP65: Yes-associated protein 65; full-length human, in vitro translated, or endogenous”, for which the “association with GST-PDZ2” value with GST-PDZ2 (PDZ2 of EBP50) (10 μg, radiolabeled full-length YAP65, 1 M NaCl washes) was “associated with GST-EBP50 and GST-PDZ2 of EBP50”. Also, the “binding to SH3 domain of c-Src and c-Yes” value in experiment [1] was “bind the SH3 domain of c-Src and c-Yes, although the affinity for c-Yes was greater”. Further, the “association with GST from lysate” value in the experiment on GST [2] is on record as “not to GST beads”. Further, the “localization of endogenous protein” value in experiment [3] was “preferentially accumulated at the apical membrane”. Further, in the experiment with GST-EBP50 [4], the “affinity for EBP50” value was “appear to bind EBP50 with high affinity”. Further, the “association with GST-PDZ1” value with GST-PDZ1 (PDZ1 of EBP50) is “not with GST or GST-PDZ1”. Further, the “association with GST-EBP50 from lysate” value in the experiment with GST-EBP50 [5] is on record as “bound to the GST-EBP50 beads”. For the same substance, in the experiment on GST [6], the “association with GST” value is “not with GST or GST-PDZ1”.
“YAPwt: the COOH-terminal 10 amino acids of YAP65 (Biotin-SGSGLDKESFLTWL)”: in the experiment on GST-PDZ2 (PDZ2 of EBP50) (GST fusion proteins of PDZ1 and PDZ2, pull-down (Fig. 5 C), discussion statement), the “preferential binding to PDZ2 versus PDZ1” value was “preferential binding of YAP65 to PDZ2”. For the same substance, the “binding to GST-EBP50 in blot overlay” value in the experiment on GST-EBP50 [7] is recorded as “bound GST-EBP50”.
“c-Yes: nonreceptor tyrosine kinase of the Src family”: the “association with GST-PDZ2 from lysate” value in the experiment with GST-PDZ2 is “easily visualized in the bound fraction of GST-EBP50 and GST-PDZ2 affinity resins”. Also, the “association with GST from lysate” value with GST [2] was “no c-Yes was found to associate with GST or with GST-PDZ1”. The “association with GST-EBP50 from lysate” value with GST-EBP50 [5] is “easily visualized in the bound fraction of GST-EBP50 and GST-PDZ2 affinity resins”. Also, the “association with GST-PDZ1 from lysate” value with GST-PDZ1 is on record as “no c-Yes was found to associate with GST or with GST-PDZ1”.
